Screens: PubChem, several laboratories
NTR1 agonist – activates human neurotensin receptor 1; NTR1-U2OS beta-arrestin-GFP spot imaging, agonist mode; activation, % at 20 µM; 330,000 compounds, 0.17% hits; AID 493036;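 active means activation at or above 40% of the spot to cytoplasm intensity ratio, with at least 20 cells analyzed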;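 further: 0% = DMSO without peptide and 100% = 100 nM NTR1 peptide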
Tb MetRS inh – blocks T. brucei methionyl-tRNA synthetase activity; 360,000 compounds, 0.4% hits; inhibition, % at 11.9 µM; purified T. brucei MetRS, ATP depletion, Kinase-Glo luminescence;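 active means inhibition above a per-plate cutoff of the control wells' mean inhibition plus 3 SD, cut at about 5.5% in these data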;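 further: 0% = DMSO wells median and 100% = median of wells with control inhibitor compound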
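System: purified T. brucei MetRS enzyme / Detection: Kinase-Glo luciferase luminescence reporting remaining unconsumed ATP / Medium: HEPES buffer with MgCl2, KCl, DTT, spermine, BSA, pyrophosphatase / Replication: singlicate, one well per compound / Evaluation: percent inhibition relative to median high and low control wells / Schedule: 2 h aminoacylation at 25 °C after 15 min preincubation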
MC4R ag barr – activates human MC4R beta-arrestin recruitment; activation, % at 8.9 µM; 360,000 compounds, 0.98% hits; AID 540308; U2OS MC4R beta-arrestin complementation, luminescence; percent of melanotan II response, DMSO zero; P32245;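 active means activation above a per-plate cutoff, the mean activation of sample wells on that plate plus 3 SD, cut at about 8% in these data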
H9c2 TAG inh – triacylglycerol accumulation inhibition; H9c2 cells, Nile Red lipid (TAG) fluorescence; cells loaded with 200 µM oleic acid; inhibition, % at 12.5 µM; 230,000 compounds, 0.66% hits;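 active means pattern-corrected inhibition of lipid staining of at least 50% with the nuclear-stain viability signal not falling by more than 50%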;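 further: 0% = DMSO wells and 100% = triacsin C control wells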
MC4R antag cAMP – antagonists of human melanocortin 4 receptor (MC4R); 360,000 compounds, 0.48% hits; MC4R-expressing cells, MTII-stimulated cAMP, LANCE TR-FRET; inhibition, % at 6.5 µM;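 active means inhibition above its plate's cutoff, the mean of tested wells on that plate plus 3 SD, cut at about 29% in these data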;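 further: 0% = Melanotan II alone and 100% = Melanotan II plus saturating MCL0020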
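System: U2OS-MC4R stable cell line; Technique: Eu-cAMP/anti-cAMP TR-FRET, emission 671 nm; Repeats: single well per compound; Also added: Melanotan II; Dosing: one concentration, 6.5 µM nominal; Schedule: 30-min compound, 1-h challenge, 1-h detection, room temperature.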
aDG glyco up – increases alpha dystroglycan glycosylation | activation, % at 10 µM | AID 624168 | Pro5-aDG cells, alpha-DG glycosylation AlphaScreen (IIH6); 0% Pro5, 100% B10-LARGE cell signal | 360,000 compounds, 0.22% hits;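 active means activation of at least 8% versus controls, or a plate z-score of at least 8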;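 further: Pro5 are CHO cells carrying HIG-tagged alpha-DG that lacks glycosylation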
MC4R barr ag – human MC4R beta-arrestin agonism confirmation; U2OS MC4R beta-arrestin recruitment, luminescence; scaled DMSO 0%, Melanotan II 100%; 2,400 compounds, 31% hits; shares compounds with MC4R ag barr; activation, % at 8.9 µM;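 active means mean activation across replicates above the hit cutoff set in the earlier primary screen, cut at about 8% in these data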
MOR DOR agonist – OPRM1-OPRD1 heterodimer agonism counter-screen. U2OS PathHunter beta-arrestin, beta-gal luminescence; percent of deltorphin B response, DMSO zero. 2,400 compounds, 5.8% hits. shares compounds with MC4R ag barr. activation, % at 9.2 µM;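 active means mean activation across replicates exceeds the hit threshold derived in the earlier primary screen, cut at about 18% in these data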;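 further: 100% = deltorphin B at 0.9 µM final and 0% = DMSO alone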
Target sequence (P35372 whole entry, looked up): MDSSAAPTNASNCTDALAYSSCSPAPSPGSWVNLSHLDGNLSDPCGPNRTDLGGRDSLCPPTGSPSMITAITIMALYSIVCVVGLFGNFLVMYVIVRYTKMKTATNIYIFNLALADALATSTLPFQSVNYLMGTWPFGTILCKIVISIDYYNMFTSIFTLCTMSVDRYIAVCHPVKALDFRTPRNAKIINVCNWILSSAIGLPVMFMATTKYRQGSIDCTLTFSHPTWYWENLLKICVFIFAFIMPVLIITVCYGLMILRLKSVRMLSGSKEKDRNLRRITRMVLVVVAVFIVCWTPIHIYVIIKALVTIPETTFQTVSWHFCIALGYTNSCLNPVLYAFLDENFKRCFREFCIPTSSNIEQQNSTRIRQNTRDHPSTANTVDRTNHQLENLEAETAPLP
Target sequence (P41143 whole entry, looked up): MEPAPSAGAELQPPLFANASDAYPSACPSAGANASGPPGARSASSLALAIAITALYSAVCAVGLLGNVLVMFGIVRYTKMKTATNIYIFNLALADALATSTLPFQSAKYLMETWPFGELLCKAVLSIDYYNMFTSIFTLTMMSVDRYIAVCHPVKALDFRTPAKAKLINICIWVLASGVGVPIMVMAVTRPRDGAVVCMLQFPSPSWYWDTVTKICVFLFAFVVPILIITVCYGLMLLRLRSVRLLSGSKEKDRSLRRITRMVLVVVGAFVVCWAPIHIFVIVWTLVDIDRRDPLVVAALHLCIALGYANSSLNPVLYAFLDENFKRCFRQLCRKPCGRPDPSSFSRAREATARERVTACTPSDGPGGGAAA
Active calls of the source: *; x = no result given. This is a sample that favours compounds with a hit; in the whole collection about 2.4% have one here.

SMILES	NTR1 agonist	Tb MetRS inh	MC4R ag barr	H9c2 TAG inh	MC4R antag cAMP	aDG glyco up	MC4R barr ag	MOR DOR agonist
Cc1cc2nc(C3CCCCC3)c(Cc3ccccc3)n2c(C)c1Br	x	0.1	x	x	x	0.6	x	x
CC1=CC(=O)C(C(C)C)=C/C1=N/OC(=O)c1cccc([N+](=O)[O-])c1	1.5	0.0	-2.5	x	4.1	0.2	x	x
CCOC(=O)CNC(=O)CSc1nc2cccnc2n1Cc1ccccc1	-0.4	-0.1	-2.4	-5.2	13.3	1.3	x	x
CCCn1c(/N=C/c2c[nH]c3ccccc23)nc2ccccc21	9.7	1.1	11.2*	x	-3.7	-0.2	1.2	5.4
O=C(Nc1cc(S(=O)(=O)N2CCCCCC2)ccc1OCC(F)(F)F)c1cnccn1	6.7	-0.4	10.3*	16.8	8.3	0.0	-0.5	2.8
Cc1ccc(NC(=O)c2cc(-c3cccc(O)c3)on2)cc1C	12.7	-0.5	9.6*	12.1	4.8	0.0	-0.7	7.7
CCOC(=O)c1cccc(Nc2nc(-c3cccnc3)nc3ccccc23)c1	26.7	-0.5	11.6*	52.9*	4.8	-0.6	5.5	6.7
CCSc1ccc2nnc(-c3cccs3)n2n1	2.9	-1.5	3.1	16.9	-20.4	0.0	x	x
CCOc1ccc2nc(NC(=O)CSc3nc4cccnc4n3C)sc2c1	1.6	0.1	15.7*	10.8	2.5	1.2	8.9*	6.5
CCC(C)(C)C1CCC2(CC1)NC(=O)N(CC(=O)N(C)Cc1ccc(OC(F)F)cc1)C2=O (configuration not stated)	4.5	0.6	17.1*	22.1	-3.6	1.9	1.9	6.7
Cc1cc(OCC(=O)C(C)(C)C)c2c(C)c(C)c(=O)oc2c1	2.8	0.7	14.8*	x	-5.3	0.1	1.2	6.0
COC(=O)c1cc2ccccc2c(-c2c(O)ccc3ccccc23)c1O	23.2	0.2	17.3*	x	-17.3	-0.4	13.0*	10.5
CC(=O)Nc1cc(-c2ccc(C(=O)NC3CC3)cc2)cn2c(-c3ccc(F)c(Cl)c3)cnc12	x	0.0	8.2	7.9	21.8	1.0	x	x
Cc1ccc(S(=O)(=O)Nc2ccc(-c3nc4ccc(C)cc4s3)cc2)cc1	9.6	-0.2	13.8*	x	7.6	0.1	14.5*	2.8
O=C(COc1c(Br)cc(Br)c2cccnc12)Nc1ccccc1F	19.0	0.1	12.9*	-10.5	-1.1	1.1	1.5	2.4
CCC1CN(C(=O)Nc2ccc(C)cc2)c2cc(C)ccc2O1 (configuration not stated)	4.7	-0.2	10.6*	0.2	23.1	0.0	-2.2	4.3
CCOc1ccc(-c2cc(C(=O)NCc3ccc(C(F)(F)F)cc3)[nH]n2)c(C)c1	x	-0.4	13.3*	-11.9	0.7	0.1	1.2	8.5
COC(=O)NCC(c1ccco1)N1CCN(c2ccc(F)cc2)CC1 (configuration not stated)	-1.9	-0.4	-2.3	x	0.0	0.1	x	x
COc1ccc(-c2cc3c(=O)n(CC(=O)NCc4ccc(F)cc4)ncn3n2)cc1	1.6	0.1	1.2	13.5	2.3	4.0	x	x
O=C(CCCCCn1c(SCC(=O)c2ccccc2)nc2ccccc2c1=O)NCc1ccco1	6.9	-1.4	27.8*	x	11.0	0.5	6.4	12.9
Cc1cc(N2CCN(C(=O)c3ccco3)CC2)n2nc(-c3cccc(Cl)c3)cc2n1	9.6	-0.4	25.8*	x	-6.6	0.0	30.7*	7.3
Cc1cc(Br)ccc1SCC(=O)OC/C(O)=C(\C#N)c1nc2ccccc2[nH]1	4.0	-0.1	12.5*	13.1	20.5	-0.3	2.6	2.3
CCOc1ccc2nc(SCC(=O)NC3CCCc4ccccc43)sc2c1 (configuration not stated)	3.7	-1.1	30.9*	x	-6.1	0.0	2.0	2.8
Cc1nc2c3ccccc3nc(SCC(=O)N3CC(C)CC(C)C3)n2n1 (configuration not stated)	4.2	-0.4	-2.4	7.9	-0.8	0.2	x	x
OC(c1ccccc1)C(NCc1ccccc1)c1ccccc1 (configuration not stated)	x	-0.3	0.1	-14.7	-0.1	0.3	x	x
SMILES	NTR1 agonist	Tb MetRS inh	MC4R ag barr	H9c2 TAG inh	MC4R antag cAMP	aDG glyco up	MC4R barr ag	MOR DOR agonist
CCC(=O)N1Cc2cc(C(=O)Nc3nccs3)nc(-c3cccc(-c4ccccc4OC)c3)c2[C@H]1CCO	x	-0.3	x	x	x	-0.3	x	x
CCc1nc2c(OCCOC)cccn2c1N(C)C(=O)c1ccco1	x	0.1	-0.4	3.1	2.3	0.0	x	x
O=S(=O)(c1ccc2nc(-c3ccccc3)[nH]c2c1)N1CCN(c2ccc(Cl)cc2)CC1	37.9	0.6	10.7*	x	5.7	-0.2	4.8	5.4
Cc1cc(N/N=C\c2ccccc2)nc(-c2ccccc2O)n1	24.4	-1.4	20.3*	x	-1.9	-0.3	2.1	6.1
O=C(CO/N=C/c1ccccc1OC(F)F)N1CCc2ccccc21	-0.4	0.2	10.8*	x	24.3	-0.3	-2.0	9.8
CCOP(=O)(OCC)C(Nc1cc(Cl)cc(Cl)c1)c1cccc(O)c1 (configuration not stated)	-0.3	2.1	2.2	9.8	6.9	0.6	x	x
O=C1c2ccccc2C(c2nnnn2-c2ccc3c(c2)OCCO3)N1CCCn1ccnc1 (configuration not stated)	x	-0.9	x	x	x	0.1	x	x
C#CCN(C[C@@H]1[C@@H](OC(=O)NCC2CCCCC2)[C@@H](OC(=O)NCC2CCCCC2)Cn2c(=O)n(CCCCCC)c(=O)n21)S(=O)(=O)c1ccc(C)cc1	x	0.2	-0.3	27.9	5.8	-0.1	x	x
CCc1nc2ccc(C(=O)NCCN(C)C)cn2c1N(CC)CCOC	x	-0.4	-1.2	1.8	8.6	-0.1	x	x
CC(NCc1ccc(OCc2ccc(Cl)cc2)cc1)C(O)c1ccccc1 (configuration not stated)	32.1	-0.6	15.8*	30.1	9.4	1.2	25.7*	11.9
Cn1nc(C#N)c(=O)[nH]c1=O	x	-0.1	-2.4	2.9	11.0	0.0	x	x
O=C(Nc1ccc(F)cc1)c1sc2cc(C(F)(F)F)cnc2c1-c1cccs1	2.0	-0.6	11.0*	28.2	0.7	0.0	6.1	5.7
CCCOc1ccc(F)cc1-c1cc(C(=O)Nc2ccc(C(C)C)cc2)[nH]n1	x	0.5	21.1*	36.1	7.9	0.5	4.6	3.6
CC(=O)c1ccc(N2CCN(S(=O)(=O)c3cc4c(cc3C)NC(=O)CO4)CC2)cc1	-0.1	-0.7	15.8*	x	6.8	0.0	0.8	1.8
